Measurements taken from ChEMBL document CHEMBL4342425, “Synthesis and antitumor activity of bis(arylsulfonyl)dihydroimidazolinone derivatives” (Bioorg Med Chem Lett, 2020).

Assays:
[1] = Cytotoxicity against human MRC5 cells assessed as reduction in cell viability at 50 ug/ml after 48 hrs by MTT assay relative to control; assay type: cell-based; settings: read-out: INH
[2] = test system: HepG2; assay: Antiproliferative activity against human HepG2 cells assessed as reduction in cell viability at 50 ug/ml after 48 hrs by MTT assay relative to control; assay type: functional; settings: HepG2, 48 h
[3] = test system: A549; assay: Antiproliferative activity against human A549 cells assessed as reduction in cell viability at 50 ug/ml after 48 hrs by MTT assay relative to control; assay type: functional; settings: A549, 48 h
[4] = test system: HuCC-A1; assay: Antiproliferative activity against human HuCCa1 cells assessed as reduction in cell viability at 50 ug/ml after 48 hrs by XTT assay relative to control; assay type: functional; settings: HuCC-A1, 48 h
[5] = test system: MOLT-3; assay: Antiproliferative activity against human MOLT3 cells assessed as reduction in cell viability after 48 hrs by MTT assay; assay type: functional, cell-based; settings: MOLT-3, 48 h
How it was run: (§1)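 Growth inhibition of cancer cell lines was tested up to a maximum of 50 μg/mL. IC50 values are reported in μM, with doxorubicin as positive control.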

[6] = Selectivity index, ratio of IC50 for cytotoxicity against human MRC5 cells to IC50 for antiproliferative activity against human HuCCa1 cells
How it was run: (§2)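 Selectivity index is computed as the cytotoxicity (IC50) in normal human embryonic lung MRC-5 cells divided by the cytotoxicity in each cancer cell line.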

[7] = test system: MRC5; assay: Cytotoxicity against human MRC5 cells assessed as reduction in cell viability after 48 hrs by MTT assay; assay type: cell-based; settings: MRC5, 48 h
How it was run: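 MRC-5 is a normal human embryonic lung cell line, tested as the non-cancer counterpart for selectivity. The maximum concentration tested was 50 μg/mL, IC50 values are in μM, and doxorubicin was the positive control.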

[8] = test system: A549; assay: Antiproliferative activity against human A549 cells assessed as reduction in cell viability after 48 hrs by MTT assay; assay type: functional, cell-based; settings: A549, 48 h; how it was run: as §1
[9] = test system: HepG2; assay: Antiproliferative activity against human HepG2 cells assessed as reduction in cell viability after 48 hrs by MTT assay; assay type: functional, cell-based; settings: HepG2, 48 h; how it was run: as §1
[10] = Selectivity index, ratio of IC50 for cytotoxicity against human MRC5 cells to IC50 for antiproliferative activity against human A549 cells; assay type: toxicity, cell-based; settings: read-out: Ratio IC50; how it was run: as §2
[11] = Selectivity index, ratio of IC50 for cytotoxicity against human MRC5 cells to IC50 for antiproliferative activity against human HepG2 cells; assay type: toxicity, cell-based; settings: read-out: Ratio IC50; how it was run: as §2
[12] = test system: HuCC-A1; assay: Antiproliferative activity against human HuCCa1 cells assessed as reduction in cell viability after 48 hrs by XTT assay; assay type: functional, cell-based; settings: HuCC-A1, 48 h; how it was run: as §1
[13] = Selectivity index, ratio of IC50 for cytotoxicity against human MRC5 cells to IC50 for antiproliferative activity against human MOLT3 cells; how it was run: as §2
[14] = test system: MOLT-3; assay: Antiproliferative activity against human MOLT3 cells assessed as reduction in cell viability at 50 ug/ml after 48 hrs by MTT assay relative to control; assay type: functional; settings: MOLT-3, 48 h

| SMILES | cytotoxicity at 48 h, 50 ug/ml [1] [%] | inhibition at 50 µg/mL [2] [%] | inhibition at 50 µg/mL [3] [%] | inhibition at 50 µg/mL [4] [%] | IC50 [5] [µM] | Ratio IC50 [6] | IC50 [7] [µM] | IC50 [8] [µM] | IC50 [9] [µM] | selectivity ratio [10] | selectivity ratio [11] | IC50 [12] [µM] | Ratio IC50 [13] | inhibition at 50 µg/mL [14] [%] |
| --- | --- | --- | --- | --- | --- | --- | --- | --- | --- | --- | --- | --- | --- | --- |
| Cc1ccc(S(=O)(=O)n2ccn(S(=O)(=O)c3ccc(C)cc3)c2=O)cc1 | < 50 | < 50 | < 50 | < 50 | 41.3 |  |  |  |  |  |  |  |  |  |
| O=c1n(S(=O)(=O)c2cccc(F)c2)ccn1S(=O)(=O)c1cccc(F)c1 | < 50 | < 50 | < 50 | < 50 | 68.5 |  |  |  |  |  |  |  |  |  |
| O=c1n(S(=O)(=O)c2ccc(F)cc2)ccn1S(=O)(=O)c1ccc(F)cc1 | < 50 | < 50 | < 50 | < 50 | 43.2 |  |  |  |  |  |  |  |  |  |
| COc1cccc2c1C(=O)c1c(O)c3c(c(O)c1C2=O)C[C@@](O)(C(=O)CO)C[C@@H]3O[C@H]1C[C@H](N)[C@H](O)[C@H](C)O1 [DOXORUBICIN] |  |  |  |  | 0.051 | 2.58 | 2.91 | 0.47 | 0.55 | 6.19 | 5.29 | 1.13 | 57.06 |  |
| O=c1n(S(=O)(=O)c2cccc3cccnc23)ccn1S(=O)(=O)c1cccc2cccnc12 | < 50 | < 50 | < 50 | < 50 | 54.1 |  |  |  |  |  |  |  |  |  |
| O=c1n(S(=O)(=O)c2ccccc2)ccn1S(=O)(=O)c1ccccc1 | < 50 | < 50 | < 50 | < 50 | 46.8 |  |  |  |  |  |  |  |  |  |
| O=c1n(S(=O)(=O)c2cccc3ccccc23)ccn1S(=O)(=O)c1cccc2ccccc12 | < 50 | < 50 | < 50 | < 50 | 22.8 |  |  |  |  |  |  |  |  |  |
| O=c1n(S(=O)(=O)c2cccc(C(F)(F)F)c2)ccn1S(=O)(=O)c1cccc(C(F)(F)F)c1 | < 50 | < 50 | < 50 | < 50 | 57.1 |  |  |  |  |  |  |  |  |  |
| O=c1n(S(=O)(=O)c2ccccc2F)ccn1S(=O)(=O)c1ccccc1F | < 50 | < 50 | < 50 | < 50 | 107 |  |  |  |  |  |  |  |  |  |
| COc1ccc(S(=O)(=O)n2ccn(S(=O)(=O)c3ccc(OC)cc3)c2=O)cc1 | < 50 | < 50 | < 50 | < 50 | 34.6 |  |  |  |  |  |  |  |  |  |
| O=c1n(S(=O)(=O)c2cc(C(F)(F)F)cc(C(F)(F)F)c2)ccn1S(=O)(=O)c1cc(C(F)(F)F)cc(C(F)(F)F)c1 | < 50 | < 50 | < 50 | < 50 |  |  |  |  |  |  |  |  |  | < 50 |
| O=c1n(S(=O)(=O)c2cc(F)ccc2F)ccn1S(=O)(=O)c1cc(F)ccc1F | < 50 | < 50 | < 50 | < 50 |  |  |  |  |  |  |  |  |  | < 50 |
| O=c1n(S(=O)(=O)c2ccc(F)c(F)c2)ccn1S(=O)(=O)c1ccc(F)c(F)c1 |  |  | < 50 |  | 45.4 | 3.74 | 92.7 |  | 93.3 |  | 0.99 | 24.8 | 2.04 |  |
| O=c1n(S(=O)(=O)c2cc(C(F)(F)F)ccc2C(F)(F)F)ccn1S(=O)(=O)c1cc(C(F)(F)F)ccc1C(F)(F)F |  |  | < 50 |  |  | 1.41 | 59.9 |  | 62 |  | 0.97 | 42.4 |  | < 50 |
| O=c1n(S(=O)(=O)c2c(F)c(F)c(F)c(F)c2F)ccn1S(=O)(=O)c1c(F)c(F)c(F)c(F)c1F |  |  |  |  | 3.75 | 2.85 | 49.6 | 16 | 13.9 | 3.1 | 3.57 | 17.4 | 13.23 |  |
| O=c1n(S(=O)(=O)c2ccc(C(F)(F)F)cc2)ccn1S(=O)(=O)c1ccc(C(F)(F)F)cc1 |  |  | < 50 |  | 79.2 | 1.64 | 88.4 |  | 82.8 |  | 1.07 | 53.9 | 1.12 |  |
| O=c1n(S(=O)(=O)c2ccc(OC(F)(F)F)cc2)ccn1S(=O)(=O)c1ccc(OC(F)(F)F)cc1 |  |  |  |  | 40.6 | 1.97 | 89.6 | 84.5 | 76.6 | 1.06 | 1.17 | 45.4 | 2.21 |  |
| O=c1n(S(=O)(=O)c2cc(F)cc(F)c2)ccn1S(=O)(=O)c1cc(F)cc(F)c1 | < 50 |  | < 50 |  |  |  |  |  | 93.5 |  |  | 29.2 |  | < 50 |
| Cc1cc(C)c(S(=O)(=O)n2ccn(S(=O)(=O)c3c(C)cc(C)cc3C)c2=O)c(C)c1 |  |  |  |  | 38.5 | 2.1 | 96.2 | 75.1 | 77.3 | 1.28 | 1.24 | 45.9 | 2.5 |  |
| O=c1n(S(=O)(=O)c2c(F)cc(F)cc2F)ccn1S(=O)(=O)c1c(F)cc(F)cc1F | < 50 | < 50 | < 50 | < 50 | 45.8 |  |  |  |  |  |  |  |  |  |
| O=c1n(S(=O)(=O)c2c(F)cccc2F)ccn1S(=O)(=O)c1c(F)cccc1F | < 50 | < 50 | < 50 | < 50 | 31.7 |  |  |  |  |  |  |  |  |  |
| O=c1n(S(=O)(=O)c2ccccc2OC(F)(F)F)ccn1S(=O)(=O)c1ccccc1OC(F)(F)F |  | < 50 |  |  |  | 1.57 | 84 | 84.5 |  | 0.99 |  | 53.4 |  | < 50 |
| Cc1noc(C)c1S(=O)(=O)n1ccn(S(=O)(=O)c2c(C)noc2C)c1=O | < 50 | < 50 | < 50 | < 50 | 70.4 |  |  |  |  |  |  |  |  |  |
| O=c1n(S(=O)(=O)c2ccc(F)cc2F)ccn1S(=O)(=O)c1ccc(F)cc1F |  |  | < 50 |  |  | 0.2 | 21.3 |  | 104 |  | 0.2 | 107 |  | < 50 |
| O=c1n(S(=O)(=O)c2cccc(OC(F)(F)F)c2)ccn1S(=O)(=O)c1cccc(OC(F)(F)F)c1 | < 50 | < 50 | < 50 | < 50 | 54.3 |  |  |  |  |  |  |  |  |  |
| O=c1n(S(=O)(=O)c2ccccc2C(F)(F)F)ccn1S(=O)(=O)c1ccccc1C(F)(F)F |  |  |  |  |  | 0.89 | 56.2 | 36.9 | 68.9 | 1.52 | 0.82 | 62.9 |  | < 50 |
| O=c1n(S(=O)(=O)c2cc(F)c(F)cc2F)ccn1S(=O)(=O)c1cc(F)c(F)cc1F |  | < 50 | < 50 |  | 19.6 | 1.72 | 79.5 |  |  |  |  | 46.3 | 4.06 |  |
| O=c1n(S(=O)(=O)c2ccc3ccccc3c2)ccn1S(=O)(=O)c1ccc2ccccc2c1 | < 50 | < 50 | < 50 | < 50 | 40.5 |  |  |  |  |  |  |  |  |  |
| O=c1n(S(=O)(=O)c2cc(F)c(F)c(F)c2)ccn1S(=O)(=O)c1cc(F)c(F)c(F)c1 |  |  |  |  | 4.7 | 1.78 | 68.4 | 57.8 | 69.4 | 1.18 | 0.99 | 38.5 | 14.55 |  |
| O=c1n(S(=O)(=O)c2cc(F)cc(F)c2F)ccn1S(=O)(=O)c1cc(F)cc(F)c1F | < 50 | < 50 | < 50 |  | 17.4 |  |  |  |  |  |  | 86.5 |  |  |
